Screen size: about 2,400 compounds; about 940 (39%) were called active.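 The calls were made as follows: active = inhibition above the plate's mean compound inhibition plus 3 SD, computed per plate (cut at about 22% in these data); inactive = the rest.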 A selection follows.

The test in a line: reduced calcium signal in Ga16 cells – fluorescence, CHO-Ga16 cells, counter-screen for TAAR1 agonist project (AID 651952).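 Also: 0% = EC80 ATP with DMSO and 100% = DMSO wells without ATP.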 As to conditions: CHO-Ga16 ATP-induced calcium, Fluo-8 fluorescence; at 3 µM; hits give high values. In a few lines:
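Also added: EC80 ATP stimulus. Test system: parental CHO cells stably overexpressing Gα16, lacking hTAAR1. Incubation: 17–24 h seeding, dye 75 min 37 °C, 30 min RT. Measure: percent inhibition from peak-to-pre-ATP-basal fluorescence ratio, scaled between controls. Repeats: three replicates. Technique: Fluo-8 calcium fluorescence.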
(A counterscreen serves to expose hits that act by an unwanted route or on another target.)
Consider `CCC(C(=O)Nc1ccc(C(C)C)cc1)c1ccccc1` (stereo not given), for which the inhibition (as a rule, the relative decrease from the control value, in per cent) was 68% (active).
The result for `Nc1c(NCCc2ccccc2)c2ccccc2oc1=O` reads 18% (inactive); that for `S=C(Nc1ccc(Br)cc1)NC1CCN(Cc2ccccc2)CC1`, 23.8% (active).
For `O=C(Nc1ccccc1)Nc1nnc(COc2ccccc2F)s1`, the inhibition is 27.2% (active).
Take `S=C(NCCc1ccccc1)N1CCn2cccc2C1c1ccncc1` (stereo not given): the inhibition is 21.8% (active).
The result for `O=C(c1noc2c1CCCC2)N1CCc2ccccc2C1` reads 2.82% (inactive); that for `O=C(NCCc1ccccc1)C(=O)NCC1OCCN1S(=O)(=O)c1cccs1` (stereo not given), 10.6% (inactive); that for `CCCCCc1c(Cc2ccccc2)ncn1CCc1ccccc1OC`, 30.6% (active).
For the compound `COc1ccc2cc(-c3[nH]ncc3CNCCn3nc(C)cc3C)ccc2c1`, the inhibition is 4.6% (inactive).
`CCc1c(-c2ccccc2OC)ncn1CCc1ccccc1OC`: the inhibition was 3.45% (inactive).
The result for `CC(=O)Oc1ccc(Cn2c(C)c(C(=O)NCc3ccc(C#N)cc3)sc2=O)cc1` reads 45.6% (active).
Consider `CCCCCc1c(-c2ccc(OC)c(OC)c2)ncn1CCc1ccccc1OC`, for which the inhibition is 44.5% (active).
Regarding `C#CCOc1ccc(/C=C2/C(=O)NN(c3ccccc3)C2=O)cc1OC`, the inhibition was 9.41% (inactive).
With `O=c1cnnc(Nc2ccccc2)[nH]1`, the inhibition is 7.9% (inactive).
As to `Cc1ccccc1NC(=S)NC(=O)Cc1ccc(Cl)cc1`, the inhibition is 44.5% (active).
The result for `c1ccc(-c2csc(N3CCc4ccccc4C3)n2)cc1` reads 0.61% (inactive); that for `CCCc1ccc(OCC(=O)NNC(=S)NC(=O)c2ccco2)cc1`, 50.6% (active); that for `COc1cccc(N(CC(=O)N2CCc3ccccc3C2)S(C)(=O)=O)c1`, 12.7% (inactive).
Regarding `CC(Oc1ccc(Cl)cc1)C(=O)OCC(=O)Nc1ncc(Cl)cc1Cl` (stereo not given), the inhibition was 12.8% (inactive).
The result for `CC(C)(C)CC(=O)Nc1nc(C(N)Cc2ccc(C(F)(F)F)cc2)cs1` (stereo not given) reads 54.9% (active); that for `Cc1onc(-c2ccccc2)c1C(=O)NNC(=S)NC(=O)c1ccc(F)cc1`, 50.7% (active).
Take `CCCCOc1ccc(CSC(=N)N)cc1[N+](=O)[O-]`: the inhibition was 17.7% (inactive).
The result for `c1ccc2c(c1)OCC(CNc1ncnc3nc[nH]c13)O2` (stereo not given) reads 103% (active); that for `Fc1ccc(NC(=S)N2CCc3[nH]c4ccccc4c3C2)cc1`, 22.9% (active).
For the compound `Cc1ccn2c(=O)c(C(=O)NCCC3=CCCCC3)c(O)nc2c1`, the inhibition was -3.36% (inactive).

Values taken from PubChem BioAssay AID651952 (The Scripps Research Institute Molecular Screening Center, 2012).
